MT stabilizer – microtubule stabilization, imaging screen | HeLa tubulin immunostaining HCS, 24 h; share of cells brighter than vehicle mean+2SD | % tubulin-high responders, % at 10 µM | actives 0.83% (n = 200,000) | AID 2205;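 active means plate Z-score above 3 for both tubulin-high and condensed-nucleus cell shares, with cell loss under 80%, at 10 µM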;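 further: anti alpha tubulin signal scored within the nucleus-defined area of each cell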
INS promoter inh – TRM-6 insulin promoter activity inhibition | actives 0.9% (n = 130,000) | TRM-6 cells, insulin promoter-eGFP reporter, imaging; reporter expression induced with tamoxifen | inhibition, % at 2 µM;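 active means inhibition above the mean plus 3 SD, with well images judged a real hit on visual review, cut at about 60% in these data, passing the limit was not always enough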
bCat nuc transl – modulators of beta-catenin nuclear translocation. HeLa beta-catenin nuclear translocation, immunofluorescence imaging. AID 1665. actives 0.3% (n = 190,000). nuclear translocation activity, % at 5 µM;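 active means nuclear translocation activity above 50% at 5 µM, with a well cell count of 50 or more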;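 further: per-cell ratio of nuclear to cytoplasmic median beta-catenin stain intensity; plate controls were DMSO negative control for no effect and GSK-3 inhibitor IX positive control for full effect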
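System: Human HeLa cells, endogenous beta-catenin | Compound dosing: 5 µM primary, 0.02–20 µM confirmation | Timing: 24 h compound exposure at 37°C, 5% CO2 | Measured by: Fluorescence imaging of beta-catenin antibody stain plus DAPI | Read-out basis: % activation of per-cell nuclear versus cytoplasmic median beta-catenin signal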
ROMK primary – modulates human ROMK potassium channel activity; B-score at 10 µM; P48048; Tet-inducible ROMK, thallium flux fluorescence; actives lie on both sides; actives 2% (n = 130,000);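 active means signal ratio slope over the read window, or its plate-corrected B-score, at least 3 SD from the plate mean, either direction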;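 further: B-score of the F/F0 ratio slope over 7 to 12 s after thallium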
Target sequence (P48048 whole entry, looked up): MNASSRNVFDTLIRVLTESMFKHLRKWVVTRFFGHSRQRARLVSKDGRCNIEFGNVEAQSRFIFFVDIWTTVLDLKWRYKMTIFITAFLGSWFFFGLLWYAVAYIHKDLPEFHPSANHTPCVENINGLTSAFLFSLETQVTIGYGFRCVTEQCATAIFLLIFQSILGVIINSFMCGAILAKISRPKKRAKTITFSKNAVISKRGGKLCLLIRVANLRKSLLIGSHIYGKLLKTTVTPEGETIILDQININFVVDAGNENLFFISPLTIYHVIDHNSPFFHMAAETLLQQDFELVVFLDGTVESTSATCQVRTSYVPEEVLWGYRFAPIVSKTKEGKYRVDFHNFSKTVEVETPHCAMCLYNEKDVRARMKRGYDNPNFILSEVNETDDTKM
HSV augment – increases HSV replication in cells | HSV replication augmentation in cells, fold increase | maximum fold increase | actives 0.005% (n = 220,000) | AID 1956; in the data active means maximum fold increase above about 1.5; tested in PC3 cells
Numbers without * were called inactive; i = inactive; u = inconclusive; x = no result given. The list is not random: actives were taken first. Their share in the collection is about 2.4%.

SMILES	MT stabilizer	INS promoter inh	bCat nuc transl	ROMK primary	HSV augment
O=C(/C=C/c1cn(-c2ccccc2)nc1-c1cccnc1)c1ccco1	12*	x	8	2.6	i
CCn1cc(CNC(=O)CCSc2nc(-c3ccco3)cc(C(F)(F)F)n2)cn1	43*	-8	-1	2	i
O=C(Cc1c2ccccc2nc2ccccc12)c1ccccc1	2	61*	-4	0.072	i
CC1=Nc2ccccc2/C1=C/c1sc(=S)n(-c2cccc(C(=O)O)c2)c1O	5	x	-6	-4.6*	u
Cc1ccc(NC(=O)c2ccc(NCc3ccc(F)cc3)nc2)cc1	2	x	0	0.48	i
O=C(CN1C(=O)C2C3C=CC(C3)C2C1=O)Nc1cccc(S(=O)(=O)N2CCCC2)c1 (stereo unspecified)	2	100*	-4	-0.14	i
COc1ccc(S(=O)(=O)Nc2ccccc2-c2nnn(CC(=O)Nc3ccccc3OC)n2)cc1	14*	4	0	-0.58	i
CCCCn1c(C)nc2c(=O)n(C)c(=O)[nH]c21	5	73*	-3	x	i
CCc1ccccc1NC(=O)Cn1nnc(C(=O)NCc2cccs2)c1N	30*	-60	1	1.9	i
Cc1nnc(SCc2cccs2)[nH]c1=O	2	36	-8	0.7	i
O=S(=O)(N1CCOCC1)n1c(Cc2ccccc2)nc2ccccc21	3	70*	0	x	i
CC(C)CCc1noc(CN(CC2CCC2)CC2CCCO2)n1 (stereo unspecified)	x	x	1	x	i
CC(C)CSc1nsc(N)n1	3	86*	-5	x	i
CCc1ccccc1NC(=O)c1cc(=O)c2ccccc2o1	1	42	-3	1.8	i
COc1ccc(Nc2nc(N)nc(CSc3nncn3C)n2)cc1	6	77*	x	x	i
CCOC(=O)/C=c1\s/c(=C\c2ccccc2C)c(=O)n1CC(=O)NCc1ccc2c(c1)OCO2	22*	x	5	x	i
c1ccc(-c2nnc3sc(-c4csc5c4CCCC5)nn23)cc1	21*	-7	0	1	i
Nc1nc(-c2ccccc2)cc(N2CCCCC2)n1	14*	-93	56*	x	i
O=C(Nc1nccs1)Oc1ccccc1	6	x	-4	1.7	i
COc1cccc(C(=O)NNC(=O)Cc2cccs2)c1	2	-50	-3	x	i
C/C(=N\N1CCN(C)CC1)c1ccc(OC(F)F)cc1	3	75*	-2	0.23	i
Cc1cc(C)nc(/N=C(\N)Nc2ccc(OCc3ccccc3)cc2)n1	5	x	0	-0.69	i
O=C1OC(C(=O)Nc2ccccc2)Cc2ccccc21 (stereo unspecified)	2	-78	2	-0.1	i
CCCOc1ccc(NC(=O)OC2CCN(C)CC2)cc1	4	x	x	-0.0033	i
Cc1nnc(NC(=O)CSc2nnc(NC(=O)C(C)(C)C)s2)s1	1	11	2	1.2	i
SMILES	MT stabilizer	INS promoter inh	bCat nuc transl	ROMK primary	HSV augment
COCCN1CCc2[nH]c(=S)[nH]c(=O)c2C1	4	x	-1	x	i
Cc1nnc(SCC(=O)Nc2cccc(S(=O)(=O)N(C)c3ccccc3)c2)s1	4	x	3	x	i
CC(=O)Nc1ccc(NC(=O)c2ccc(CSc3ccccc3)o2)cc1	3	82*	1	-0.51	i
CCN1CCS/C1=C/C=C/C1=[N+](CC)CCS1	4	-233	-1	-1.4	i
COc1ccccc1CNC(=O)[C@@H]1CCCN1S(=O)(=O)c1ccc(C)cc1	4	x	1	0.18	i
COc1ccc(C2C(C(=O)c3ccco3)=C(O)C(=O)N2c2nnc(C)s2)cc1 (stereo unspecified)	3	x	0	-0.32	i
CC(=O)Nc1c(C(=O)c2ccccc2)oc2ccccc12	6	71*	5	-0.37	i
CC(C(=O)NC1CCCC1)N1CCN(Cc2ccccc2)CC1 (stereo unspecified)	3	41	0	-0.45	i
Cc1cccc(Nc2nnc(-c3ccc(C(=O)N4C[C@H]5C[C@H](C4)c4cccc(=O)n4C5)cc3)c3ccccc23)c1	4	26	2	x	i
Cc1nnc(N)s1	x	x	-1	-1.3	i
Nc1nc(SCC(=O)NCc2ccc3c(c2)OCO3)n[nH]1	2	65*	-4	0.22	i
O=C(Nn1c(-c2ccncc2)nc2ccccc2c1=O)c1ccc([N+](=O)[O-])cc1Cl	2	x	-3	0.022	i
CC(C)CC(C(=O)NC(C)(C)C)N(Cc1cccs1)C(=O)c1snc(C(N)=O)c1N (stereo unspecified)	3	-191	-4	-0.22	i
Cc1cccc(N(C)C(=O)C2CCCN2S(=O)(=O)c2cccc3nsnc23)c1 (stereo unspecified)	x	x	1	0.28	i
CCc1nc(N2CCCCC2)c2oc3ccccc3c2n1	3	58	3	x	i
Fc1cccc(F)c1CSc1nc2ccccc2[nH]1	1	75*	2	-1.9	i
Brc1ccccc1-c1nnc2sc(-c3ccc4c(c3)OCCO4)nn12	38*	24	x	x	i
Cc1ccc(-c2nnc(CSc3nnc(COc4ccccc4)n3-c3ccc(C)cc3)o2)cc1	3	-29	-2	-0.71	i
CN(C)CCn1nnc2c(=O)oc3ccccc3c21	1	x	0	0.1	i
O=C(NC(=S)N(CCCCO)C1CCCCC1)c1sc2ccccc2c1Cl	6	x	0	3.1*	i
COc1ccc2nc(NC(=O)c3sc4nc(C)cc(C)c4c3N)sc2c1	x	x	1	x	i
c1cncc(C2OCC3(CO2)COC(c2cccnc2)OC3)c1 (stereo unspecified)	3	53	1	0.85	i
Cc1cccc(NC(=O)c2cccc(NS(=O)(=O)c3ccc(Cl)cc3)c2)c1	2	-10	-4	x	i
Cc1nnc(Sc2cc(C(=O)NC3CC3)c3ccccc3n2)s1	x	x	0	-0.012	i
CCCCCCOc1ccc(/C(C)=N/NC2=NCCN2)cc1[N+](=O)[O-]	4	21	4	0.1	i
SMILES	MT stabilizer	INS promoter inh	bCat nuc transl	ROMK primary	HSV augment
O=C(Nc1ccccc1)c1nn(-c2ccccc2)c(=O)cc1C(F)(F)F	16*	7	1	x	i
O=C(CCS(=O)(=O)Cc1ccccc1F)NCc1ccccc1Cl	3	-27	-4	0.033	i
Cc1onc(-c2c(F)cccc2Cl)c1C(=O)Nc1sc2c(c1C(N)=O)CCC2	31*	17	x	1.1	i
CCOC(=O)c1cnc(SC)nc1Oc1cccc(NS(=O)(=O)c2ccc(Cl)cc2)c1	32*	29	-2	x	i
O=C(Nc1cccc(Cl)c1)Nn1cnnc1	x	x	-1	x	i
COC(=O)c1ccc2c(=O)n(-c3ccccc3F)c(=S)[nH]c2c1	4	100*	-1	-0.41	i
CCOc1cccc(C(=O)NC(=S)Nc2ccc(Cl)cc2C(=O)O)c1	7	x	-1	0.88	i

Screens: PubChem BioAssay, several laboratories
